Data reported in ChEMBL document CHEMBL5126663, “Cellular Stress-Induced Metabolites in Escherichia coli” (J Nat Prod, 2022).
Blank lines part the entries; values can stand above or below the compound they belong to. Activity calls are given as the source filed them. The calls are words filed in the database; no cut-off is given here.

What was measured:
[1] = Antioxidant activity assessed as DPPH radical scavenging activity incubated for 35 mins under dark condition; type: functional
Outline: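 DMSO stocks (100 mM) added to freshly prepared 0.2 mM DPPH in methanol, two-fold serially diluted, kept dark 35 min, absorbance read at 517 nm. Background absorbance from a parallel methanol-only (no DPPH) plate subtracted. Scavenging % = 100 × (Acontrol−Asample)/Acontrol; n = 3; ascorbic acid positive control.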

Th17 [2] = test: Immunomodulatory activity in IL-17A Katushka/IL-10eGFP/Foxp3RFP reporter mouse cell trace violet-labelled CD4+ T cell derived TGF-beta1/IL-6/IL-23-polarized Th17 cells assessed as increase in IL-17 positive cell population at 5 to 20 uM measured after 3 days by flow cytomtery; type: functional, cell-based; settings: dose 5-20 µM, time 3.0 day
Outline: (§1)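 Naïve CD4+ T cells from spleen and lymph nodes of 2 triple reporter mice, CellTrace Violet-labelled, polarized in Click's medium with 5% FBS, anti-CD3/anti-CD28, anti-IFNγ, anti-IL-4, IL-23, IL-6 and TGF-β1. Compound or DMSO added after 1–3 days, cultured 3 more days; flow cytometry on viable CD4+ cells (IL-17A Katushka, IL-10 eGFP). Fold change vs DMSO; n = 4.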

Th17 [3] = test: Immunomodulatory activity in IL-17A Katushka/IL-10eGFP/Foxp3RFP reporter mouse cell trace violet-labelled CD4+ T cell derived TGF-beta1/IL-6/IL-23-polarized Th17 cells assessed as increase in IL-10/IL-17 positive cell population at 5 to 20 uM measured after 3 days by flow cytomtery; type: functional, cell-based; settings: dose 5-20 µM, time 3.0 day; outline: as §1
[4] = (§2) Immunomodulatory activity in IL-17A Katushka/IL-10eGFP/Foxp3RFP reporter mouse cell trace violet-labelled CD4+ T cell derived TGF-beta1/IL-6/IL-23-polarized Th17 cells assessed as increase in IL-10 positive cell population at 5 to 20 uM measured after 3 days by flow cytomtery relative to control; type: functional; settings: dose 5-20 µM; time 3 day; outline: as §1
[5] = target: T1, Aryl hydrocarbon receptor (Homo sapiens, UniProt P35869); test: Agonist activity at AhR in human HT29-Lucia AhR cells measured after 24 hrs by Quanti-luc gold luminescence assay; type: cell-based; settings: DDE = dose-dependent effect
T1 sequence (P35869 whole entry): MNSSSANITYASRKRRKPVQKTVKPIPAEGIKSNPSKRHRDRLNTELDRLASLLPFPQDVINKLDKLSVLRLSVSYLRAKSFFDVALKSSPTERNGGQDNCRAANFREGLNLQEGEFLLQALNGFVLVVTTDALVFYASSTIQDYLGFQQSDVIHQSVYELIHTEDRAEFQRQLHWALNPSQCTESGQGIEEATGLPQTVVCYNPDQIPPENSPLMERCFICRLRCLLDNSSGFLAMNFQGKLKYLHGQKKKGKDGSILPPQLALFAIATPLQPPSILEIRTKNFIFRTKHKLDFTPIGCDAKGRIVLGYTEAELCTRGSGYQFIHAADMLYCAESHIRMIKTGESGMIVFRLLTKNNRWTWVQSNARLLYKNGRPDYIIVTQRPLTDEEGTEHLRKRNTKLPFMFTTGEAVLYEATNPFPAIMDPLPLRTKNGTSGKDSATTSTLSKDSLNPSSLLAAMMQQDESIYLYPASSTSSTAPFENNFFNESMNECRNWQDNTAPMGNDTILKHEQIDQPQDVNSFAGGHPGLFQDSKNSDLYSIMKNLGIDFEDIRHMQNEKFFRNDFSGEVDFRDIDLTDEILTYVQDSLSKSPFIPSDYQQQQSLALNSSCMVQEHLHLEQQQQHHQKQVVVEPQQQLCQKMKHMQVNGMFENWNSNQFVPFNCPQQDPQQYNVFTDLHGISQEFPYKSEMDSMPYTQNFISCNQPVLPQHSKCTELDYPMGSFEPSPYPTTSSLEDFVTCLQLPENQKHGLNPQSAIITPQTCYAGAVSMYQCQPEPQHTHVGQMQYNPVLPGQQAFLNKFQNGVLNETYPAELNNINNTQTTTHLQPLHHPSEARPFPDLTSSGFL
Outline: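 HT29-Lucia AhR reporter cells seeded ~50,000 cells/well; ligand or DMSO vehicle added (ITE positive control, unstimulated negative control) for 24 h. Secreted Lucia luciferase in supernatant detected with QUANTI-Luc Gold luminescence. Triplicate; expressed as fold-change relative to DMSO-treated cells.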

[6] = as §2, with “in IL-10/IL-17” for “in IL-10”; type: functional; settings: dose 5-20 µM; time 3 day; outline: as §1
[7] = Increase in IL-17A Katushka/IL-10eGFP/Foxp3RFP reporter mouse cell trace violet-labelled CD4+ T cell derived TGF-beta1/IL-6/IL-23-polarized Th17 cell proliferation at 10 to 20 uM measured after 3 days by flow cytomtery; type: toxicity, cell-based; settings: th17, 72 h, dose 10-20 µM, time 3 day
Outline: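 Same Th17-polarized, CellTrace Violet-labelled reporter-mouse CD4+ T cells; compound or DMSO added after 1–3 days, then 3 more days culture. Proliferation by flow cytometry as percentage of viable CD4+ cells having undergone 7 or more divisions (CellTrace Violet dilution); n = 4.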

EC50 [1]: 30 µM
Compound: O=C1O[C@H]([C@@H](O)CO)C(O)=C1O [ASCORBIC ACID]
Activity (Th17 [2]): Active | Activity (Th17 [3]): Active

Compound: O=c1[nH]c(=O)c2nc(-c3ccccc3)c(=O)n(C[C@H](O)[C@H](O)[C@H](O)CO)c2[nH]1
Activity [1]: Active

Compound: O=c1[nH]c(=O)c2nc(-c3ccc(O)cc3)c(=O)n(C[C@H](O)[C@H](O)[C@H](O)CO)c2[nH]1
Activity [1]: Active

EC50 [1]: 32 µM | Activity [5]: Dde
Compound: O=c1[nH]c(=O)c2nc(-c3c[nH]c4ccccc34)c(=O)n(C[C@H](O)[C@H](O)[C@H](O)CO)c2[nH]1
fold change (FC) [4]: 2 | fold change (FC) [6]: 2 | Activity [7]: Non-Toxic
